According to ChEMBL document CHEMBL1149177, “Meta-substituted aryl(thio)ethers as potent partial agonists (or antagonists) for the histamine H3 receptor lacking a nitrogen atom in the side chain” (J Med Chem, 2004):

What was measured:
Mus musculus [1] = assay: In vivo inhibition of brain N-methyl-histamine formation in mice when administered perorally in presence of oxalate salt; type: functional; conditions: po
In short: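 Male Swiss mice (18–22 g), groups of 6–12, given oxalate salt orally as solution or suspension in 1% methylcellulose. Cerebral cortex taken 90 min after dosing, homogenized in ice-cold 0.4 N perchloric acid. Nτ-methylhistamine measured by radioimmunoassay. Agonist maximal effect referenced to imetit 10 mg/kg; antagonist maximal effect referenced to thioperamide 10 mg/kg. ED50 given as free base.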

Histamine H3 receptor = Histamine H3 receptor (Rattus norvegicus, UniProt Q9QYN8); assay: In vitro inhibitory activity against histamine H3 receptor using [3H]histamine as radioligand from rat cerebral cortex synaptosomes; type: subcellular, Brain
Chain of Histamine H3 receptor (Q9QYN8 whole entry): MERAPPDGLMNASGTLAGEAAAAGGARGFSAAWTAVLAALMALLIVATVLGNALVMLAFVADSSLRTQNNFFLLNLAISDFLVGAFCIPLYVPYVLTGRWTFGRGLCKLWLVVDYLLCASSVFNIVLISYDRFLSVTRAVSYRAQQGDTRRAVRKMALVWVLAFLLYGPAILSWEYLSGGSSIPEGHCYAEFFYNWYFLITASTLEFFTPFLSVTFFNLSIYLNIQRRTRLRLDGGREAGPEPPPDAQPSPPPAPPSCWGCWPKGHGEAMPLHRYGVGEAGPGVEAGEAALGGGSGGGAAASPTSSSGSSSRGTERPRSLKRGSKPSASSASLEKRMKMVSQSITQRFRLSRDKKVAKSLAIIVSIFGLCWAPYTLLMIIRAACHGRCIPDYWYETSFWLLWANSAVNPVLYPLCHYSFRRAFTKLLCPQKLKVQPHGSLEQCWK
In short: (§1)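 Rat cerebral cortex synaptosomes preincubated 30 min at 37 °C with L-[3H]histidine to label histamine stores; K+-evoked depolarization-induced [3H]histamine release measured. Intrinsic activity taken as maximal inhibition by test substance relative to that from histamine (1 μM). Antagonism read as blockade of the histamine effect, expressed as Ki.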

Mus musculus [2] = assay: In vivo Intrinsic activity inhibition of brain N-mehtylhistamine formation in mice relative to imetit; Antagonist.; type: functional
In short: (§2)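 Oxalate salt given orally as solution or suspension in 1% methylcellulose to groups of 6–12 male Swiss mice (18–22 g); doses 0.15–30 mg/kg. Cerebral cortex taken 90 min later, homogenized in ice-cold 0.4 N perchloric acid, Nτ-methylhistamine measured by radioimmunoassay. Agonist maxima referenced to imetit 10 mg/kg; antagonist maxima to thioperamide 10 mg/kg; ED50 as free base.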

Cavia porcellus = organism: Cavia porcellus; assay: Tested for activity of compound against neurogenic contractions of guinea pig jejunum; Potent antagonist; type: functional; conditions: filed as antagonist
[3] = target: Histamine H3 receptor (Mus musculus) (UniProt P58406); assay: Activity against Histamine H3 receptor mediated inhibition of [3H]norepinephrine release from mouse brain; Partial agonist; type: functional; conditions: filed as partial agonist
Chain of Histamine H3 receptor (Mus musculus) (P58406 whole entry): as the sequence (Q9QYN8 whole entry) above, with T15A, A286T, A290G, R387H, I389V counted along it

[4] = target: Histamine H3 receptor (Rattus norvegicus) (UniProt Q9QYN8); assay: In vitro activity against histamine H3 receptor in rat synaptosomes; Partial agonist; type: functional, subcellular; conditions: Brain; filed as partial agonist; in short: as §1
Chain of Histamine H3 receptor (Rattus norvegicus) (Q9QYN8 whole entry): as the sequence (Q9QYN8 whole entry) above

[5] = target: Histamine H3 receptor (Cavia porcellus) (UniProt Q9JI35); assay: In vitro activity against histamine H3 receptor in guinea pig ileum; Antagonist; type: functional, tissue-based; conditions: filed as antagonist
Chain of Histamine H3 receptor (Cavia porcellus) (Q9JI35 whole entry): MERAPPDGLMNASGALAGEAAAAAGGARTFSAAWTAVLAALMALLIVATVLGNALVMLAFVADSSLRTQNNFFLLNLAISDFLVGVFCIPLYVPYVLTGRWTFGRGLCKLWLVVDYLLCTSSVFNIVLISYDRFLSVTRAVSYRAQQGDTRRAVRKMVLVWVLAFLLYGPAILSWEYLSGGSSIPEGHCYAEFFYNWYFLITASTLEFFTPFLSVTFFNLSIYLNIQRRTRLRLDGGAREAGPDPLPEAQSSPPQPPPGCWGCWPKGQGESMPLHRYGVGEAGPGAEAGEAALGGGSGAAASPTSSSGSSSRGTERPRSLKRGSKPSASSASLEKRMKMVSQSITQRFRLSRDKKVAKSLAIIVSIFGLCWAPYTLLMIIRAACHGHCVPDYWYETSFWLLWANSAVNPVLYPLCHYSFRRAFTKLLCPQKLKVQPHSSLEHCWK

[6] = target: Histamine H3 receptor (Homo sapiens) (UniProt Q9Y5N1); assay: Tested in vivo for activity against histamine H3 receptor; Full agonist; type: functional, organism-based; conditions: filed as agonist; in short: as §2
Chain of Histamine H3 receptor (Homo sapiens) (Q9Y5N1 whole entry): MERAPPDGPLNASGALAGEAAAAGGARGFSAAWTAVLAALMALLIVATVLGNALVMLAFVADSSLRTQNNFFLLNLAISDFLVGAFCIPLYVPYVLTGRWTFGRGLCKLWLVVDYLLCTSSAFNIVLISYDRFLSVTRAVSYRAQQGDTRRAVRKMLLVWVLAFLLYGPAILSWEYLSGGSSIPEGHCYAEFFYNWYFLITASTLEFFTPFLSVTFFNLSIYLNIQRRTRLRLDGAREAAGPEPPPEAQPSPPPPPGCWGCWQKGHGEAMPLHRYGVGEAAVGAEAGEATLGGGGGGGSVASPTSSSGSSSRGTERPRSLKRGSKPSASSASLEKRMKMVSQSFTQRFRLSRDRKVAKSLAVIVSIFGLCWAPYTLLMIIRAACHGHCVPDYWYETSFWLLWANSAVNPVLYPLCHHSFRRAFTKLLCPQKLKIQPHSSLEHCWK

Mus musculus [7] = organism: Mus musculus; assay: Intrinsic activity was determined inhibition of brain N-mehtylhistamine formation in mice relative to imetit; type: functional; in short: as §2
[8] = target: Histamine H3 receptor (Cavia porcellus) (UniProt Q9JI35); assay: Tested for activity of compound against histamine H3 receptor in guinea pig ileum; Antagonist; type: functional, tissue-based; conditions: filed as antagonist
[9] = target: Histamine H3 receptor (Homo sapiens) (UniProt Q9Y5N1); assay: Tested for activity against histamine H3 receptor; Weak antagonist; type: functional; conditions: filed as antagonist
[10] = target: Histamine H3 receptor (Rattus norvegicus) (UniProt Q9QYN8); assay: In vitro intrinsic activity against histamine H3 receptor using [3H]histamine as radioligand from rat cerebral cortex synaptosomes with respect to histamine; type: subcellular; conditions: Brain; in short: as §1
[11] = target: Histamine H3 receptor (Homo sapiens) (UniProt Q9Y5N1); assay: Agonistic activity against histamine H3 receptor; Partial agonist; type: functional; conditions: filed as partial agonist
[12] = target: Histamine H3 receptor (Rattus norvegicus) (UniProt Q9QYN8); assay: In vitro intrinsic activity against histamine H3 receptor using [3H]histamine as radioligand from rat cerebral cortex synaptosomes with respect to histamine; No detectable agonism.; type: functional, subcellular; conditions: Brain; in short: as §1
Rattus norvegicus = organism: Rattus norvegicus; assay: In vitro effective concentration of compound required to reduce histamine release from rat synaptosomes; type: functional; conditions: Brain; in short: as §1
[13] = target: Histamine H3 receptor (Mus musculus) (UniProt P58406); assay: Tested for activity against histamine H3 receptor in vivo in mice; Weak agonist; type: functional, organism-based; conditions: filed as partial agonist; in short: as §2

With S=C(NC1CCCCC1)N1CCC(c2cnc[nH]2)CC1 [THIOPERAMIDE] as the molecule, how does the ED50 (Mus musculus [1]) read?
Its ED50 is 1 mg/kg.

FC(F)(F)c1cccc(OCCc2c[nH]cn2)c1 was tested. Which Ki (Histamine H3 receptor) did it give?
Its Ki is 0.018 µM.

And the ED50 (Mus musculus [1])?
Its ED50 is under 10 mg/kg.

And the Intrinsic activity (Mus musculus [2])?
Its Intrinsic activity is 0.

For CC(=O)c1cccc(OCCCc2cnc[nH]2)c1, which Ki (Histamine H3 receptor) is on record?
The Ki was 0.02 µM.

Which Ki (Histamine H3 receptor) does the source give for CC(C)c1cccc(OCCCc2cnc[nH]2)c1 here?
The Ki was 0.029 µM.

With C[C@@H](N)Cc1c[nH]cn1 as the molecule, how does the Activity (Cavia porcellus) read?
The Activity was “Antagonist”.

What about the Activity [3] of the same molecule?
Its Activity is “Partial agonist”.

How did the Activity [4] turn out when CC(C)CCOCCCc1c[nH]cn1 was run?
The Activity was “Partial agonist”.

What about the Activity [5] of the same molecule?
Its Activity is “Antagonist”.

And the Activity [6]?
The Activity was “Agonist”.

Which results are given for c1nc(CC2CCNCC2)c[nH]1?
Activity (Cavia porcellus): Antagonist; Activity [3]: Partial agonist

FC(F)(F)c1cc(OCCCc2c[nH]cn2)cc(C(F)(F)F)c1 was tested. Which Ki (Histamine H3 receptor) did it give?
The Ki was 0.116 µM.

What about the ED50 (Mus musculus [1]) of the same molecule?
Its ED50 is 4.8 mg/kg.

What about the Intrinsic activity (Mus musculus [7]) of the same molecule?
The Intrinsic activity was 0.

For O=[N+]([O-])c1cccc(OCCCc2cnc[nH]2)c1, which Ki (Histamine H3 receptor) is on record?
Its Ki is 0.0094 µM.

With N=C(N)SCCc1c[nH]cn1 as the molecule, how does the Activity (Cavia porcellus) read?
The Activity was “Antagonist”.

And the Activity [3]?
Its Activity is “Partial agonist”.

Which Activity (Cavia porcellus) does the source give for NCC[C@@H]1C[C@@H]1c1c[nH]cn1 here?
The Activity was “Antagonist”.

And the Activity [3]?
The Activity was “Partial agonist”.

What does the source list for CC(C)NC(=O)OCCCc1c[nH]cn1?
Activity [8]: Antagonist; Activity [9]: Partial antagonist

Which ED50 (Mus musculus [1]) does the source give for FC(F)(F)c1ccc(OCCCc2c[nH]cn2)cc1 here?
Its ED50 is 0.6 mg/kg.

And the Intrinsic activity (Mus musculus [7])?
Its Intrinsic activity is 0.

How did the Intrinsic activity [10] turn out when O=[N+]([O-])c1cccc(OCCCc2c[nH]cn2)c1 was run?
The Intrinsic activity was 0.1.

What about the ED50 (Mus musculus [1]) of the same molecule?
The ED50 was 1.1 mg/kg.

What about the Intrinsic activity (Mus musculus [7]) of the same molecule?
Its Intrinsic activity is 0.61.

How did the Ki (Histamine H3 receptor) turn out when CC(C)(C)c1cccc(OCCCc2cnc[nH]2)c1 was run?
Its Ki is 0.022 µM.

With FC(F)(F)c1cccc(SCCCc2c[nH]cn2)c1 as the molecule, how does the Ki (Histamine H3 receptor) read?
Its Ki is 0.038 µM.

What about the ED50 (Mus musculus [1]) of the same molecule?
The ED50 was over 10 mg/kg.

With FC(F)(F)c1cccc(OCCCCc2c[nH]cn2)c1 as the molecule, how does the Intrinsic activity (Mus musculus [7]) read?
Its Intrinsic activity is 0.7.

N#Cc1ccc(OCCCc2c[nH]cn2)cc1 was tested. Which ED50 (Mus musculus [1]) did it give?
The ED50 was 0.54 mg/kg.

And the Intrinsic activity (Mus musculus [7])?
The Intrinsic activity was 0.

Which results are given for CC(=O)c1cccc(OCCCc2c[nH]cn2)c1?
Intrinsic activity [10]: 0.15; ED50 (Mus musculus [1]): 0.4 mg/kg; Intrinsic activity (Mus musculus [7]): 0.9

What does the source list for CC(C)(C)c1cccc(OCCCc2c[nH]cn2)c1?
Intrinsic activity [10]: 0.28; ED50 (Mus musculus [1]): 0.8 mg/kg; Intrinsic activity (Mus musculus [7]): 0.78

How did the Activity (Cavia porcellus) turn out when C[C@H]1NCC[C@@H]1c1c[nH]cn1 was run?
The Activity was “Antagonist”.

And the Activity [3]?
Its Activity is “Partial agonist”.

FC(F)(F)c1ccccc1OCCCc1c[nH]cn1 was tested. Which Ki (Histamine H3 receptor) did it give?
The Ki was about 0.5 µM.

And the ED50 (Mus musculus [1])?
Its ED50 is over 10 mg/kg.

How did the Activity [11] turn out when Ic1ccc(COCCCc2c[nH]cn2)cc1 was run?
Its Activity is “Partial agonist”.

With CC(NC(=O)OCCCc1c[nH]cn1)C(C)(C)C (stereo not drawn) as the molecule, how does the Activity [8] read?
The Activity was “Antagonist”.

For FC(F)(F)c1cccc(OCCCc2c[nH]cn2)c1, which Intrinsic activity [12] is on record?
The Intrinsic activity was 0.4.

What about the Ki (Histamine H3 receptor) of the same molecule?
Its Ki is 0.0084 µM.

What about the ED50 (Mus musculus [1]) of the same molecule?
Its ED50 is 0.6 mg/kg.

What about the Intrinsic activity (Mus musculus [7]) of the same molecule?
Its Intrinsic activity is 1.

What about the EC50 (Rattus norvegicus) of the same molecule?
The EC50 was 0.098 µM.

Which results are given for Brc1cccc(OCCCc2c[nH]cn2)c1?
Intrinsic activity [12]: < 0.1; ED50 (Mus musculus [1]): > 10 mg/kg

Which Activity (Cavia porcellus) does the source give for NCCCCCc1c[nH]cn1 here?
Its Activity is “Antagonist”.

And the Activity [3]?
The Activity was “Partial agonist”.

With CC(C)(C)CCOCCCc1c[nH]cn1 as the molecule, how does the Activity [6] read?
Its Activity is “Agonist”.

For FC(F)(F)c1cccc(SCCc2c[nH]cn2)c1, which Intrinsic activity [10] is on record?
The Intrinsic activity was 0.4.

And the ED50 (Mus musculus [1])?
Its ED50 is 0.94 mg/kg.

And the Intrinsic activity (Mus musculus [7])?
Its Intrinsic activity is 0.7.

What does the source list for FC(F)(F)c1cccc(CCCCc2c[nH]cn2)c1?
Ki (Histamine H3 receptor): 0.038 µM; ED50 (Mus musculus [1]): 6.5 mg/kg; Intrinsic activity (Mus musculus [7]): 0

Which Ki (Histamine H3 receptor) does the source give for CCc1cccc(OCCCc2cnc[nH]2)c1 here?
Its Ki is 0.015 µM.

With CCc1cccc(OCCCc2c[nH]cn2)c1 as the molecule, how does the Intrinsic activity [10] read?
The Intrinsic activity was 0.2.

And the ED50 (Mus musculus [1])?
Its ED50 is about 1 mg/kg.

What about the Intrinsic activity (Mus musculus [7]) of the same molecule?
Its Intrinsic activity is 0.85.

How did the Ki (Histamine H3 receptor) turn out when Cc1cccc(OCCCc2cnc[nH]2)c1 was run?
The Ki was 0.037 µM.

And the ED50 (Mus musculus [1])?
The ED50 was over 10 mg/kg.

Which results are given for N#Cc1cccc(OCCCc2cnc[nH]2)c1?
Ki (Histamine H3 receptor): 0.108 µM; ED50 (Mus musculus [1]): > 10 mg/kg

c1ccc(OCCCc2c[nH]cn2)cc1 was tested. Which ED50 (Mus musculus [1]) did it give?
The ED50 was over 10 mg/kg.

Which Activity (Cavia porcellus) does the source give for NC[C@H]1CC[C@H](c2c[nH]cn2)O1 here?
Its Activity is “Antagonist”.

And the Activity [3]?
The Activity was “Partial agonist”.

CC(C)(C)NC(=O)OCCCc1c[nH]cn1 was tested. Which Activity [13] did it give?
Its Activity is “Partial agonist”.

And the Activity [8]?
Its Activity is “Antagonist”.

How did the Ki (Histamine H3 receptor) turn out when Brc1cccc(OCCCc2cnc[nH]2)c1 was run?
Its Ki is 0.019 µM.

Which results are given for N=C(N)CCCc1c[nH]cn1?
Activity (Cavia porcellus): Antagonist; Activity [3]: Partial agonist

How did the Activity [8] turn out when CC(C)(C)CNC(=O)OCCCc1c[nH]cn1 was run?
Its Activity is “Antagonist”.

Which results are given for CC(C)c1cccc(OCCCc2c[nH]cn2)c1?
Intrinsic activity [10]: 0.3; ED50 (Mus musculus [1]): 0.5 mg/kg; Intrinsic activity (Mus musculus [7]): 0.82

How did the Activity [8] turn out when CC(C)CNC(=O)OCCCc1c[nH]cn1 was run?
Its Activity is “Antagonist”.
